Screens as filed in PubChem.
M5 ag = agonists of human muscarinic M5 receptor (CHRM5); P08912; hit rate 0.19% among 360,000; activation, % at 3 µM; CHO-K1 hM5 cells, Fluo-8 calcium fluorescence; 0% DMSO wells, 100% maximal acetylcholine response;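 active = activation above the run's mean over test compounds plus 3 SD, cut at about 23% in these data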;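 also: signal is peak over basal fluorescence ratio across the kinetic read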
Target sequence (P08912 whole entry, looked up): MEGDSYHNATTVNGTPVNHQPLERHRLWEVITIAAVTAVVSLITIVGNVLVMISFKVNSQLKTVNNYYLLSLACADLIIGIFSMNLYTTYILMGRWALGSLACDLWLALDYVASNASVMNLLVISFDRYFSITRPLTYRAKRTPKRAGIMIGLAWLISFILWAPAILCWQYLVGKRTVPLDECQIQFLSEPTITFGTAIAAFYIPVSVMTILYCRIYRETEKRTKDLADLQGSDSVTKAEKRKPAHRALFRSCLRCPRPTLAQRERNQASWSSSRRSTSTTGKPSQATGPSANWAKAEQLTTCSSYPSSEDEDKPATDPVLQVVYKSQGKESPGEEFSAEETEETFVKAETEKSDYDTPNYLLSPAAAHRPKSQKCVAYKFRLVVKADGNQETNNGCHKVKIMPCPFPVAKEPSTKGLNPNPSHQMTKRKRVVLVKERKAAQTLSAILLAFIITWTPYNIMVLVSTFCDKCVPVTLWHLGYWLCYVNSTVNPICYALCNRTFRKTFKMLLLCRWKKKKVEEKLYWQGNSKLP
CHRM4 PAM = positive allosteric modulators of human muscarinic M4 receptor; activation, % at 3 µM; CHO-K1 hM4/Gqi5, Fluo-8 calcium fluorescence, ACh EC20; 0% = ACh EC20, 100% = maximal ACh; hit rate 0.4% among 360,000; P08173;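 active = activation above its plate's cutoff, the mean activation of sample wells plus 3 SD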
CHRM5 PAM = potentiates acetylcholine response at human M5 receptor. P08912. CHO-K1 hM5, Fluo-8 calcium, ACh EC20 PAM; 0% = ACh EC20, 100% = ACh EC100. activation, % at 3 µM. hit rate 0.3% among 360,000. AID 624038;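 active = activation above the run cutoff, the mean activation of all test compounds plus 3 SD, cut at about 18% in these data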
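Assay system: CHO-K1 hM5 cells / Incubation: Fluo-8 loading 80 min at 37 °C plus 30 min room temperature / Technique: Fluo-8 calcium dye fluorescence, kinetic read / Repeats: single replicate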
M5 antag = antagonists of human muscarinic M5 receptor (CHRM5); CHO-hM5 cells, Fluo-8 calcium fluorescence, ACh EC80; inhibition, % at 3 µM; P08912; AID 624040; hit rate 0.59% among 360,000;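 active = inhibition above a per-plate cutoff, the mean of that plate's test compounds plus 3 SD, cut at about 27% in these data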;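 also: 0% = acetylcholine EC80 with DMSO and 100% = DMSO without agonist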
CHRM4 antagonist = antagonists of human muscarinic M4 receptor (CHRM4). inhibition, % at 3 µM. hit rate 0.73% among 360,000. CHO-hM4 cells, ACh EC80, Fluo-8 calcium fluorescence;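 active = inhibition above its plate's cutoff, the mean inhibition of sample wells plus 3 SD, cut at about 27% in these data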;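 also: 0% = acetylcholine EC80 with DMSO and 100% = DMSO without agonist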
M4 ag = CHRM4 agonism in calcium assay | P08173 | CHO-K1 hM4/Gqi5, Fluo-8 calcium fluorescence; vehicle 0%, full acetylcholine response 100% | activation, % at 3 µM | hit rate 0.14% among 360,000 | AID 624127;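 active = activation above the run mean over all test wells plus 3 SD, cut at about 32% in these data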;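 also: peak over basal fluorescence ratio per well then scaled between controls; 0% = DMSO wells and 100% = acetylcholine at EC100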
The depositor's hits bear a star. An excerpt weighted towards active compounds, which were near 1.9% of everything screened.

CCOc1ccc(CCNC(=O)CSc2n[nH]c(N)n2)cc1OCC was read as M5 ag -3.1, CHRM4 PAM -6.7, CHRM5 PAM -8.2, M5 antag 29.6*, CHRM4 antagonist 13.1 and M4 ag 0.0.
`CC(C)C(N)c1csc(NC(=O)Nc2ccc(OC(F)(F)F)cc2)n1` (stereo not drawn) gave M5 ag 5.3, CHRM4 PAM 2.0, CHRM5 PAM -5.6, M5 antag 9.8, CHRM4 antagonist -1.6 and M4 ag 19.4.
OC(c1ccccc1)(c1ccccc1)C1CCN(CCCOc2cccc(OC(F)(F)F)c2)CC1 was read as M5 ag -0.3, CHRM4 PAM -12.8, CHRM5 PAM -15.9, M5 antag 5.4, CHRM4 antagonist 32.1* and M4 ag 17.5.
`CC(=O)Nc1ccc(-n2nnnc2SCC(=O)Nc2cccc(NC(=O)c3ccco3)c2)cc1` gave M5 ag -0.7, CHRM4 PAM 3.6, CHRM5 PAM 2.9, M5 antag -6.4, CHRM4 antagonist 26.4* and M4 ag 1.6.
Screening CCc1ccc(Cn2nnc(C(=O)Nc3cccc(C)c3)c2N)cc1 returned M5 ag 6.1, CHRM4 PAM 1.9, CHRM5 PAM -3.0, M5 antag 3.0, CHRM4 antagonist 5.4 and M4 ag 4.2.
CCc1sc(C(=O)Nc2ncccc2C)cc1C was read as M5 ag -0.3, CHRM4 PAM 4.6, CHRM5 PAM 0.3, M5 antag 8.8, CHRM4 antagonist 9.8 and M4 ag 1.9.
`CC(=O)CCc1ccc(OCCCCN2CCC(Cc3ccccc3)CC2)cc1` gave M5 ag -14.8, CHRM4 PAM -27.5, CHRM5 PAM -30.2, M5 antag 25.3, CHRM4 antagonist 75.0* and M4 ag 3.9.
For COC(=O)C(/C=N/OCc1ccc([N+](=O)[O-])cc1)NC(=O)c1cccc(Cl)c1 (stereo not drawn) the results were M5 ag 33.8*, CHRM4 PAM 10.2, CHRM5 PAM -9.8, M5 antag -0.9, CHRM4 antagonist 11.5 and M4 ag 29.1.
Screening O=C(CCNC(=O)c1ccccc1)Nc1cccnc1 returned M5 ag 1.8, CHRM4 PAM 12.2, CHRM5 PAM 6.4, M5 antag 0.8, CHRM4 antagonist -1.1 and M4 ag 1.2.
CC(C)c1ccc(NC(=O)c2sccc2-n2cccc2)cc1 was read as M5 ag -3.1, CHRM4 PAM 0.5, CHRM5 PAM -1.3, M5 antag -16.8, CHRM4 antagonist -4.8 and M4 ag -1.1.
For O=C(c1cccc(S(=O)(=O)N2CCOCC2)c1)N1CCN(C/C=C/c2ccccc2)CC1 the results were M5 ag -11.7, CHRM4 PAM -13.6, CHRM5 PAM -48.6, M5 antag 39.3*, CHRM4 antagonist -4.6 and M4 ag 4.7.
CCCCN(C(=O)C1CCC1)c1c(N)n(CCC)c(=O)[nH]c1=O was read as M5 ag 0.2, CHRM4 PAM 0.6, CHRM5 PAM 3.8, M5 antag 4.4, CHRM4 antagonist 3.9 and M4 ag 0.0.
For CCOc1ccc(CCNC(=O)CSCC(=O)Nc2cccc(C)c2)cc1OCC the results were M5 ag -1.7, CHRM4 PAM -2.3, CHRM5 PAM -2.3, M5 antag 0.1, CHRM4 antagonist 0.2 and M4 ag 0.6.
O=C(CN1CCN(C(=O)C2CC2)CC1)Nc1ccc(Cl)cc1F was read as M5 ag 1.8, CHRM4 PAM -2.6, CHRM5 PAM 2.7, M5 antag -4.4, CHRM4 antagonist 8.5 and M4 ag 1.7.
CC(C)C(=O)Nc1nc2cc3c(cc2s1)OCCO3 was read as M5 ag 3.5, CHRM4 PAM -8.1, CHRM5 PAM -4.4, M5 antag 6.4, CHRM4 antagonist 0.5 and M4 ag -0.6.
For Cc1ccc(CN2C3CCCC2CC(NC(=O)c2ccc(F)cc2)C3)cc1 (stereo not drawn) the results were M5 ag -19.6, CHRM4 PAM -10.4, CHRM5 PAM -2.1, M5 antag -11.0, CHRM4 antagonist 13.3 and M4 ag 0.6.
Nc1c(C(=O)CSc2nccn2-c2ccc(Cl)cc2)c(=O)[nH]c(=O)n1C1CC1 was read as M5 ag -1.4, CHRM4 PAM 7.1, CHRM5 PAM 18.5*, M5 antag -1.6, CHRM4 antagonist -8.1 and M4 ag 0.4.
Cc1c(Br)c([N+](=O)[O-])nn1CC(=O)c1ccccc1 was read as M5 ag -2.7, CHRM4 PAM 11.2, CHRM5 PAM 3.9, M5 antag -6.8, CHRM4 antagonist 6.5 and M4 ag -0.2.
`CCOC(=O)c1sc(NC(=O)Nc2cccc(Cl)c2)cc1C` gave M5 ag 7.3, CHRM4 PAM -24.2, CHRM5 PAM -18.0, M5 antag 36.9*, CHRM4 antagonist 37.5* and M4 ag 17.0.
Screening CCOc1ncccc1C(=O)Nc1ccc2c(C)cc(=O)oc2c1 returned M5 ag -7.4, CHRM4 PAM 5.8, CHRM5 PAM 21.9*, M5 antag -4.4, CHRM4 antagonist 6.7 and M4 ag 1.2.
Screening CNC(=S)NNC(=O)c1cc(C(C)(C)C)nn1Cc1ccc(F)cc1 returned M5 ag 4.7, CHRM4 PAM 3.7, CHRM5 PAM -6.4, M5 antag 6.1, CHRM4 antagonist 9.1 and M4 ag 2.7.
For CSc1cccc(NC(N)=O)c1 the results were M5 ag 3.9, CHRM4 PAM 0.3, CHRM5 PAM 8.1, M5 antag -3.8, CHRM4 antagonist -4.8 and M4 ag -0.1.
For COCCNCCOc1ccc(C)cc1[N+](=O)[O-] the results were M5 ag -2.5, CHRM4 PAM -10.0, CHRM5 PAM 0.7, M5 antag -9.8, CHRM4 antagonist 10.7 and M4 ag 0.6.
Cc1ccc(CC2SC(N)=NC2=O)cc1 (stereo not drawn) was read as M5 ag 2.2, CHRM4 PAM 19.8*, CHRM5 PAM 11.6, M5 antag 1.8, CHRM4 antagonist -11.6 and M4 ag 1.2.
Screening COc1ccc2[nH]c(=O)c(CNC3CCCCC3)cc2c1 returned M5 ag 1.9, CHRM4 PAM 22.9*, CHRM5 PAM 23.4*, M5 antag -1.3, CHRM4 antagonist -21.7 and M4 ag 2.2.
`COCCN(C(=O)COC(=O)c1cccnc1Cl)c1c(N)n(Cc2ccccc2)c(=O)[nH]c1=O` gave M5 ag 2.0, CHRM4 PAM 2.6, CHRM5 PAM 1.2, M5 antag -7.0, CHRM4 antagonist 0.9 and M4 ag 3.2.
